The source made the active and inactive calls. No cut-off for these calls is given here.
Assays:
[1] = tested on: e-NPP1; test: Stability of the compound assessed as human e-NPP1-mediated hydrolysis at pH 8.5 after 20 mins by HPLC analysis; format: ADME; conditions: human, human e-NPP1 enzyme, pH 8.5; read-out: Drug degradation
Summary of the method: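 Human NPP1 preparation preincubated 3 min at 37 °C in 1 mM CaCl2, 200 mM NaCl, 10 mM KCl, 100 mM Tris, pH 8.5. Started with 0.2 mM dinucleotide solution (added volume) and stopped after 20 min in ice-cold perchloric acid. Neutralised with KOH, then NMP formation followed by HPLC. Percent substrate hydrolysed is the mean of two experiments run in triplicate.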

[2] = biological target: P2Y purinoceptor 1 (Meleagris gallopavo) (UniProt P49652); test: Antagonist activity at turkey P2Y purinoceptor 1 expressed in human 1321N1 cells assessed as inhibition of 2-Sme-ADP-induced increase in intracellular calcium concentration by spectrofluorimetry; format: functional, cell-based
Summary of the method: (§1)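 Fura-2-loaded 1321N1 transfectants (turkey P2Y1, human P2Y2/P2Y4, rat P2Y6) in Hepes-buffered saline, pH 7.4, at 37 °C. Analogues were tested against equimolar reference agonist: 2-MeS-ADP for P2Y1, UTP for P2Y2/4, UDP for P2Y6. Blockade of the [Ca2+]i rise was followed by dual-excitation spectrofluorometry.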

[3] = biological target: T1, P2Y purinoceptor 2 (Homo sapiens, UniProt P41231); test: Antagonist activity at human P2Y purinoceptor 2 expressed in human 1321N1 cells assessed as inhibition of UTP-induced increase in intracellular calcium concentration by spectrofluorimetry; format: functional, cell-based; summary of the method: as §1
[4] = biological target: T2, P2Y purinoceptor 4 (Homo sapiens, UniProt P51582); test: Antagonist activity at human P2Y purinoceptor 4 expressed in human 1321N1 cells assessed as inhibition of UTP-induced increase in intracellular calcium concentration by spectrofluorimetry; format: functional, cell-based; summary of the method: as §1
[5] = biological target: P2Y purinoceptor 6 (Rattus norvegicus) (UniProt Q63371); test: Antagonist activity at rat P2Y purinoceptor 6 expressed in human 1321N1 cells assessed as inhibition of UDP-induced increase in intracellular calcium concentration by spectrofluorimetry; format: functional, cell-based; summary of the method: as §1
[6] = biological target: T1, P2Y purinoceptor 2; test: Agonist activity at human P2Y purinoceptor 2 expressed in human 1321N1 cells assessed as increase in intracellular calcium concentration at 100 uM by spectrofluorimetry; format: functional, cell-based
[7] = biological target: P2Y purinoceptor 1 (Meleagris gallopavo) (UniProt P49652); test: Agonist activity at turkey P2Y purinoceptor 1 expressed in human 1321N1 cells assessed as increase in intracellular calcium concentration at 100 uM by spectrofluorimetry; format: functional, cell-based
[8] = biological target: P2Y purinoceptor 1 (Meleagris gallopavo, UniProt P49652); test: Agonist activity at turkey P2Y purinoceptor 1 expressed in human 1321N1 cells assessed as increase in intracellular calcium concentration by spectrofluorimetry; format: functional, cell-based; conditions: read-out: EC50
[9] = biological target: T2, P2Y purinoceptor 4; test: Agonist activity at human P2Y purinoceptor 4 expressed in human 1321N1 cells assessed as increase in intracellular calcium concentration by spectrofluorimetry; format: functional, cell-based; conditions: 1321-n1
Summary of the method: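 1321N1 astrocytoma cells (no endogenous P2Y receptors) stably expressing hP2Y4, grown in DMEM with 5% FBS, penicillin/streptomycin and 500 μg/mL G-418. Fura-2-loaded cell suspensions; compounds applied at various concentrations, 37 °C, 10 mM Hepes-buffered saline pH 7.4 with 1 mM CaCl2/MgCl2. Peak [Ca2+]i rise by dual-excitation fluorometry gives EC50; UTP reference agonist; three experiments on separate days.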

[10] = biological target: P2Y purinoceptor 6 (Rattus norvegicus, UniProt Q63371); test: Agonist activity at rat P2Y purinoceptor 6 expressed in human 1321N1 cells assessed as increase in intracellular calcium concentration by spectrofluorimetry; format: functional, cell-based; conditions: read-out: EC50
Summary of the method: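 1321N1 astrocytoma cells lacking endogenous P2Y receptors, stably transfected with turkey P2Y1, human P2Y2, human P2Y4 or rat P2Y6, grown in DMEM with 5% FBS, penicillin/streptomycin and 500 µg/mL G-418. Fura-2-loaded cell suspensions were exposed at 37 °C in 10 mM Hepes-buffered saline, pH 7.4, with 1 mM CaCl2 and 1 mM MgCl2. Peak [Ca2+]i rise by dual-excitation spectrofluorometry across concentrations; EC50 from curve fits; three experiments on separate days per subtype.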

T1 sequence (P41231 whole entry): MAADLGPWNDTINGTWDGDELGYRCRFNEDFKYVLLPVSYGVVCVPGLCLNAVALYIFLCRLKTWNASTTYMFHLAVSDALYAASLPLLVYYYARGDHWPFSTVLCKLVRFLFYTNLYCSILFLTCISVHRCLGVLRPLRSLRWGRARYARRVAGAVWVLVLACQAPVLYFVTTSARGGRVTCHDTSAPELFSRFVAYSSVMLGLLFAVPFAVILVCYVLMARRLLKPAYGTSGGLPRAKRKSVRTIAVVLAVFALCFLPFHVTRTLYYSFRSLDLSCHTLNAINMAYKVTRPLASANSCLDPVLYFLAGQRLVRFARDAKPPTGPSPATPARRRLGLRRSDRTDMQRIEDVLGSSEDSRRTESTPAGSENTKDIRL
Sequence of P2Y purinoceptor 6 (Rattus norvegicus) (Q63371 whole entry): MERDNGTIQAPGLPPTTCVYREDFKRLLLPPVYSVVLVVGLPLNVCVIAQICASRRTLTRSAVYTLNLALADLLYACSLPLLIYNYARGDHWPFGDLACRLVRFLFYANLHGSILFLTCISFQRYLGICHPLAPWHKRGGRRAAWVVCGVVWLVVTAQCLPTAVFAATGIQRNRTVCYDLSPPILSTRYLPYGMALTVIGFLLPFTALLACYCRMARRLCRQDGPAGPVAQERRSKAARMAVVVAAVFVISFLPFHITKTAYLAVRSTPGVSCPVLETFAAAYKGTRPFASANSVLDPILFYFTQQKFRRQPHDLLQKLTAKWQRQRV
Sequence of P2Y purinoceptor 1 (Meleagris gallopavo) (P49652 whole entry): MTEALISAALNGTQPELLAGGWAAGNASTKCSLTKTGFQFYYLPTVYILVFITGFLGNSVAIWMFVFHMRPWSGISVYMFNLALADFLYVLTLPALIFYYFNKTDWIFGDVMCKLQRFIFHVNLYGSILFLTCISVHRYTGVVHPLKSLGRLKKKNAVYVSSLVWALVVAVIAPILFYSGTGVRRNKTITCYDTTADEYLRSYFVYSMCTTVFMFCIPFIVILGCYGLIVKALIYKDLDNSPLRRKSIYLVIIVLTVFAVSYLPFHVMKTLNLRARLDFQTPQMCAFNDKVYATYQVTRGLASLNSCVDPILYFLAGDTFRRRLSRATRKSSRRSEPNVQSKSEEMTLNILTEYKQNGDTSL
T2 sequence (P51582 whole entry): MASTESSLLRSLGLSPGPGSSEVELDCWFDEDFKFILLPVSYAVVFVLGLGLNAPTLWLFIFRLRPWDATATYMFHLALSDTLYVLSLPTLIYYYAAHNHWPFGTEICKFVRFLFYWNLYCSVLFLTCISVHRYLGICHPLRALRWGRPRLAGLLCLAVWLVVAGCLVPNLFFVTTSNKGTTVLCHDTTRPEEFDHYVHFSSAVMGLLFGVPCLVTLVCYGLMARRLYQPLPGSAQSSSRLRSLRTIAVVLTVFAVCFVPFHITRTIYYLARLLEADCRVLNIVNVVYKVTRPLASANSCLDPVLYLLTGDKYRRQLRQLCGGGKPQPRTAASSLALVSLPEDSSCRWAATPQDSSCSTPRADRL
Sequence of P2Y purinoceptor 6 (Q63371 whole entry): as the sequence (Q63371 whole entry) above
Sequence of P2Y purinoceptor 1 (P49652 whole entry): as the sequence (P49652 whole entry) above

Row | metabolised at 20 min [1] [%] | Activity [2] | Activity [3] | Activity [4] | Activity [5] | Activity [6] | Activity [7] | EC50 [8] [µM] | EC50 [9] | EC50 [10] [µM] | SMILES
1 | 22 |  |  |  |  |  |  |  |  |  | Nc1ncnc2c1ncn2[C@@H]1O[C@H](COP(=O)(O)OP(=O)(O)OP(=O)(O)OC[C@H]2O[C@@H](n3cnc4c(N)ncnc43)[C@H](O)[C@@H]2O)[C@@H](O)[C@H]1O
2 |  | inactive | inactive | inactive | inactive | Active |  |  |  |  | BP(=O)(OC[C@H]1O[C@@H](n2ccc(=O)[nH]c2=O)[C@H](O)[C@@H]1O)OP(=O)(O)OP(=O)(O)OP(=O)(O)OC[C@H]1O[C@@H](n2ccc(=O)[nH]c2=O)[C@H](O)[C@@H]1O.CCCCN(CCCC)CCCC.CCCCN(CCCC)CCCC.CCCCN(CCCC)CCCC.CCCCN(CCCC)CCCC (stereo in doubt; 13A)
3 |  | inactive | inactive | inactive | inactive |  | Active |  |  |  | BP(=O)(OP(=O)(O)OC[C@H]1O[C@@H](n2cnc3c(N)ncnc32)[C@H](O)[C@@H]1O)OP(=O)(O)OP(=O)(O)OC[C@H]1O[C@@H](n2ccc(=O)[nH]c2=O)[C@H](O)[C@@H]1O.CCCCN(CCCC)CCCC.CCCCN(CCCC)CCCC.CCCCN(CCCC)CCCC.CCCCN(CCCC)CCCC (stereo in doubt; 8A)
4 | 3 |  |  |  |  |  |  | 0.5 | Not Active | 20.9 | BP(=O)(OP(=O)(O)OC[C@H]1O[C@@H](n2ccc(=O)[nH]c2=O)[C@H](O)[C@@H]1O)OP(=O)(O)OP(=O)(O)OC[C@H]1O[C@@H](n2cnc3c(N)ncnc32)[C@H](O)[C@@H]1O.CCCCN(CCCC)CCCC.CCCCN(CCCC)CCCC.CCCCN(CCCC)CCCC.CCCCN(CCCC)CCCC (stereo in doubt; 9A) [listing 1 of 2 here]
5 |  | inactive | inactive | inactive | inactive |  | Active |  |  |  | BP(=O)(OP(=O)(O)OC[C@H]1O[C@@H](n2ccc(=O)[nH]c2=O)[C@H](O)[C@@H]1O)OP(=O)(O)OP(=O)(O)OC[C@H]1O[C@@H](n2ccc(=O)[nH]c2=O)[C@H](O)[C@@H]1O.CCCCN(CCCC)CCCC.CCCCN(CCCC)CCCC.CCCCN(CCCC)CCCC.CCCCN(CCCC)CCCC (stereo in doubt; 7B)
6 |  | inactive | inactive | inactive | inactive | Active |  |  |  |  | BP(=O)(OP(=O)(O)OC[C@H]1O[C@@H](n2ccc(=O)[nH]c2=O)[C@H](O)[C@@H]1O)OP(=O)(O)OP(=O)(O)OC[C@H]1O[C@@H](n2cnc3c(N)ncnc32)[C@H](O)[C@@H]1O.CCCCN(CCCC)CCCC.CCCCN(CCCC)CCCC.CCCCN(CCCC)CCCC.CCCCN(CCCC)CCCC (stereo in doubt; 9A) [listing 2 of 2 here]
7 |  | inactive | inactive | inactive | inactive |  | Active |  |  |  | BP(=O)(OC[C@H]1O[C@@H](n2ccc(=O)[nH]c2=O)[C@H](O)[C@@H]1O)OP(=O)(O)OP(=O)(O)OP(=O)(O)OC[C@H]1O[C@@H](n2ccc(=O)[nH]c2=O)[C@H](O)[C@@H]1O.CCCCN(CCCC)CCCC.CCCCN(CCCC)CCCC.CCCCN(CCCC)CCCC.CCCCN(CCCC)CCCC (stereo in doubt; 13B)
8 | 17 |  |  |  |  |  |  |  |  |  | Nc1ncnc2c1ncn2[C@@H]1O[C@H](COP(=O)(O)OP(=O)(O)OP(=O)(O)OP(=O)(O)OC[C@H]2O[C@@H](n3cnc4c(N)ncnc43)[C@H](O)[C@@H]2O)[C@@H](O)[C@H]1O [DIADENOSINE TETRAPHOSPHATE]

Row | SMILES | metabolised at 20 min [1] [%] | Activity [2] | Activity [3] | Activity [4] | Activity [5] | Activity [6] | Activity [7] | EC50 [8] [µM] | EC50 [9] | EC50 [10] [µM]
9 | O=c1ccn([C@@H]2O[C@H](COP(=O)(O)OP(=O)(O)OP(=O)(O)OC[C@H]3O[C@@H](n4ccc(=O)[nH]c4=O)[C@H](O)[C@@H]3O)[C@@H](O)[C@H]2O)c(=O)[nH]1 | 21 |  |  |  |  |  |  |  |  | 

From ChEMBL document CHEMBL1949525, “Boranophosphate isoster controls P2Y-receptor subtype selectivity and metabolic stability of dinucleoside polyphosphate analogues” (J Med Chem, 2012)
